Assay results taken from ChEMBL document CHEMBL4513216, “Probing the Open Global Health Chemical Diversity Library for Multistage-Active Starting Points for Next-Generation Antimalarials” (ACS Infect Dis, 2020).

assay: Toxicity liver stage against HepG2, at 10uM; format: cell-based; design: test concentration 10 uM, cell line HepG2-A16-CD81EGFP; conditions: human, HepG2-A16-CD81EGFP cells; read-out: INHIBITION
In short: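 Uninfected HepG2-A16-CD81EGFP cells, 3 × 10^3 per well, 1536-well, plated on prespotted compound at 10 μM final, parasite-free screening media added to match infected plates; puromycin 10 μM positive, DMSO 0.5% negative; run in parallel with 48 h PbLuc assay at 37 °C, 5% CO2; viability by CellTiter-Glo luminescence, normalized to controls.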

Row | Structure (SMILES) | cytotoxicity at 10 µM [%]
1 | FC(F)(F)c1[nH]nc2c1CN(Cc1ccccc1)CC2 | 11.8
2 | c1ccc(C2CCN(c3cncc(-n4cccn4)n3)CC2)cc1 | -15.3
3 | O=C(NC1CCCC1)O[C@H]1COCCN(c2nc3ccccc3s2)C1 | -0.655
4 | O=C(C1=COCCO1)N1CC(Oc2nc3c(C(F)(F)F)cccc3s2)C1 | 36
5 | CCOc1ccc(S(=O)(=O)Nc2cnc(OC)nc2OC)cc1 | 44.7
6 | CC(C)N1CCN(C)CC1c1nnc2ccc(C(=O)N3CCCC3)cn12 (stereo not given) | -145
7 | COc1ccc(-c2c(C)nn3c(=N)c(C#N)n[nH]c23)cc1OC | 8.29
8 | Cc1cccc(NC2CCc3c2[nH]c(=O)n(C2CCCCC2)c3=O)c1C (stereo not given) | 5.05
9 | Cc1cnc(NC(=O)c2csc(NCC(C)C)n2)s1 | 34.4
10 | Cc1[nH]/c(=N\C(=O)c2csc(NC3CCCC3)n2)sc1C | 38.8
11 | CCOC(=O)Cn1cnc2nc3n(c2c1=O)CCC3 | -2.06
12 | Oc1cc(C2CCCN(Cc3cccs3)C2)nc(-c2ccccn2)n1 (stereo not given) | 29.5
13 | Oc1cc(C2CCCCN2Cc2cccs2)nc(-c2ccccn2)n1 (stereo not given) | 39.1
14 | Cc1nn(C)cc1C1=NS(=O)(=O)N(C)C(C(=O)Nc2ccc(Br)cc2)=C1 | 3.46
15 | COc1cccc(OC)c1CNC(Cc1ccsc1)c1ccc(C)cn1 (stereo not given) | 2.75
16 | CC(C)(C)n1nnnc1CN(Cc1ccccc1)Cc1ccc(Cl)cc1 | 28.8
17 | CN1CCc2nc(C3CCN(C(=O)CCC4CCCC4)CC3)ncc2C1 | -3.06
18 | Cc1cc(-c2cnc(NCc3cccnc3)nc2C(C)(C)C)on1 | 49.6
19 | NS(=O)(=O)c1ccc(NCc2ccccc2F)cc1C(F)(F)F | -10.2
20 | CCc1ccc(S(=O)(=O)N2CCCC(c3ncc[nH]3)C2)s1 (stereo not given) | 12.8
21 | CC(C)(C)OC(=O)N1CCCN(Cc2ccon2)c2ccccc21 | 11.1
22 | COc1ccc(C2CCCN2c2ccnc(C)c2Cl)c(OC)c1 (stereo not given) | 28.4

Row | Structure (SMILES) | cytotoxicity at 10 µM [%]
23 | Cn1nccc1C1CCN(Cc2cnn(-c3ccccc3)n2)CC1 | 27.2
24 | CN1CCN(c2ccc(NCc3ccc(OC(F)(F)F)cc3)cn2)CC1 | 14.9
25 | O=C(CN1CCCC(c2ncc[nH]2)C1)NCC(F)(F)F (stereo not given) | 9.37
26 | CC1CCN(CCNC(=O)c2sccc2C2CC2)CC1 | -144
27 | COCCN(Cc1ccccc1)C(=O)c1cnn(C)c1C | -144
28 | CCCn1c(=O)n(CCC(=O)N(C)Cc2ccc(C)o2)c2ccccc21 | -3.26
29 | CCc1nc(CN(C)C(=O)c2ccc(OCCCOC)nc2)cs1 | -19.5
30 | NC(=O)N1CCCN(C2CCc3ccc(F)cc32)CC1 (stereo not given) | 3.93
31 | Cc1cc(CN(C)Cc2csc(-c3ccc(C(C)C)cc3)n2)no1 | 41.1
32 | CC(CNC(=O)c1ccc(C#N)cc1)N1CCc2ccccc21 (stereo not given) | 2.84
33 | O=C(O)c1cc(S(=O)(=O)Nc2cccc3c2OCCO3)c(Cl)cc1F | -7.08
34 | CN(CCc1ccccn1)Cc1nccn1Cc1ccccc1 | 10.1
35 | CN(Cc1ccccc1OC(F)(F)F)C(=O)C1CC1 | 10.8
36 | CN(C)c1cc(C(=O)NCc2cccnc2-n2cncn2)ccn1 | 8.15
37 | CN(C)c1ncccc1NC(=O)C1CN(Cc2ccccc2)CCO1 (stereo not given) | 0.499
38 | CC(=O)c1cccc(OCCCC(=O)N(C)Cc2cnn(C)c2)c1 | -3.05
39 | CC(C)c1cc(C(=O)N2CCN(Cc3ccc(C#N)cc3)CC2)n[nH]1 | 26.3
40 | CC(C)c1noc(CN(Cc2ccc(F)cc2)C2CC2)n1 | 6.83
41 | Cc1n[nH]c(C)c1C1COCCN1C(=O)Cc1ccccc1F (stereo not given) | -2.46
42 | COC(C)(C)CNC(=O)N1CCCC1c1c(C)n[nH]c1C (stereo not given) | 1.76
43 | Cc1ccc(C)c(OC2CCN(C(=O)CNc3ccccc3Cl)CC2)c1 | 40.2
44 | Cc1nc2ccccc2nc1NCc1cccc(OCC2CCCO2)c1 (stereo not given) | 44.3

Row | Structure (SMILES) | cytotoxicity at 10 µM [%]
45 | CC(C)n1nc2c(cc1=O)CN(c1ncnc3ccsc13)CC2 | 60.6
46 | O=S(=O)(c1cccnc1)N1CCN(CC(O)c2ccccc2)CC1 (stereo not given) | 0.871
47 | CS(=O)(=O)Cc1noc(CN2CCc3c(Cl)cccc3C2)n1 | -4.07
48 | CS(=O)(=O)c1cccc(OCC(=O)N2CCCC2c2ccccc2Cl)c1 (stereo not given) | 4.36
49 | Fc1ccc(C(NCc2nnc(-c3ccco3)o2)C2CCC2)cc1 (stereo not given) | -36.3
50 | COCC(=O)Nc1nccn1Cc1ccc(Br)cc1 | -55.1
51 | Cc1nc(CN2CCCC(Nc3ncnc4c3CCC4)C2)no1 (stereo not given) | 34.3
52 | CN(Cc1ccc(Cl)s1)C(=O)CN(C)C1CCc2ccccc21 (stereo not given) | 18.1
53 | O=C(CN1CCc2sccc2C1)Nc1ccnc2ccnn12 | 46.8
54 | CC(=O)c1c(F)cccc1N1CCC(Cc2cccnc2)CC1 | 43.6
55 | Cc1cnn(CC2CN(c3ncnc4ccsc34)CCO2)c1 (stereo not given) | 53.2
56 | COCC(=O)N1C[C@H]2CCC[C@@]2(COC)C1 | 5.93
57 | CC(C)n1c2ccccc2c2c1cc(C(=O)N(C)C)n2C | -85.4
58 | CC(=O)N1CCOC2(CCN(C(=O)C3CC3)CC2)C1 | -106
59 | CN1CCN(Cc2cn3c(n2)CN(Cc2ccncc2)CC3)CC1 | -94.8
60 | COCCC(=O)N1CCC2(CN(Cc3cccc(Cl)c3)C2)C1 | -79.6
61 | Cc1[nH]c2ccccc2c1-c1ccnc(N[C@@H](C)CO)n1 | -6.52
62 | c1cc(-c2cn3nccc3nc2C2CCCCC2)nc(N2CCCC2)n1 | 10.7
63 | CSc1nccc(N2CCC3(CCCN(Cc4ccc(F)cc4)C3)C2)n1 (stereo not given) | 9.5
64 | c1ccc(C2CCN(c3ncnc4c3CCNC4)CC2)cc1 | 5.03
65 | COc1cccc(CN2CCC(CO)(Cc3ccc(Cl)cc3)CC2)c1O | -133
66 | COc1ccc2cc(C3CN(C(=O)CCNC(C)=O)CCO3)ccc2c1 (stereo not given) | 9.85

Row | Structure (SMILES) | cytotoxicity at 10 µM [%]
67 | CCCC1(CO)CCCN(Cc2nccs2)C1 (stereo not given) | 1.41
68 | CCOc1ccc(CN(CCOC)c2nc(C)nc3oc(C)nc23)cc1 | -30.2
69 | CCn1ncc(CNC(=O)c2cn(CCC3CCCCN3)nn2)c1C (stereo not given) | 2.72
70 | Cc1cc(Cl)ccc1C(=O)C1CCCN(Cc2cnc(N(C)C)s2)C1 (stereo not given) | -13.1
71 | Cc1ccc(C2(O)CCN(C(=O)CCn3ccc(=O)[nH]c3=O)CC2)nc1 | 1.99
72 | Cc1nn(C)c2nc(N(CCOc3ccccc3)CC3CCCO3)sc12 (stereo not given) | 46.8
73 | CCOC(=O)C1(Cc2ccc(Cl)cc2)CCN(Cc2ncc[nH]2)CC1 | -2.36
74 | COc1cc(Oc2cnc3ccccc3n2)ccc1CN1CCCC1 | 5.27
75 | Cc1ncsc1-c1ccn(CC(=O)Nc2cnn(C)n2)n1 | 93.8
76 | Cc1nn(-c2ccccc2)c(C)c1-c1ccnc(N2CCCNCC2)n1 | -9.5
77 | Cc1cc(C(F)(F)F)nn1CCNC(=O)C(C)n1ccnc1C(C)C (stereo not given) | -5.24
78 | CCc1ccc(C2CC(=O)Nc3cc(NS(C)(=O)=O)ccc32)o1 (stereo not given) | 86
79 | CCS(=O)(=O)CCNC1CCN(c2nc3ccc(Cl)cc3s2)CC1 | 32
80 | Cc1cc(N2CCCC(c3[nH]ncc3Cc3ccccc3)C2)nc(N)n1 (stereo not given) | 57.1
81 | CC(C)c1cc(C2CCN(C(=O)Cn3cnc4ccccc43)CC2)[nH]n1 | 51.8
82 | CCn1cc(-c2cc(-c3ccn(C)c3)nc(N)c2C#N)cc1C#N | 2.11
83 | Cc1ccc(OC2CCN(CCn3cncn3)CC2)cc1 | -1.67
84 | O=C(C1CCOCC1)N1CCC(OCc2cccnc2)CC1 | 2.12
85 | COc1ccccc1OCc1cc(C(=O)NC[C@@H]2CCCN2)n[nH]1 | -3.81
86 | CNc1nc(C)c(C(=O)N2C[C@@H](C(=O)O)[C@H](C3CC3)C2)s1 | 4.29
87 | CC(c1cccc(-c2nccn2CCc2cn[nH]c2)c1)N(C)C (stereo not given) | -4.83
88 | COc1ccc2cc(C3CN(C(=O)N(C)C)CCO3)ccc2c1 (stereo not given) | 4.26

Row | Structure (SMILES) | cytotoxicity at 10 µM [%]
89 | Nc1nccc(N2CCCC(CO)(CCOc3ccccc3)C2)n1 (stereo not given) | 46.7
90 | CCc1c(C)nc2cc(C3CCN(Cc4ccccc4F)C3)nn2c1O (stereo not given) | 1.7
91 | Cc1nn(C)c(Cl)c1C1CCCN1C(=O)c1ccc(C(N)=O)cn1 (stereo not given) | -32
92 | CCOC(=O)c1ccc(S(=O)(=O)NCc2cccnc2N(C)C)cc1 | 32.1
93 | O=C(NCCCNc1ccc(C(F)(F)F)cn1)c1ccc(F)cc1Br | 13.1
94 | N#Cc1ccc(CN2CCN(C(=O)c3cc(C4CC4)[nH]n3)CC2)cc1 | 18.9
95 | CCCS(=O)(=O)N1CCC2(CC1)CCn1c(-c3cnn(C)c3)cnc12 | -142
96 | CC(=O)N1CC[C@H]2[C@H](C[C@@H](Cn3cncn3)N2c2nccs2)C1 | -140
97 | CC(C)CN1C(=O)C2(CCN(Cc3nccs3)C2)c2ccccc21 (stereo not given) | 0.371
98 | COc1cc(N2CC[C@@H](O)[C@@H]2Cc2cccnc2)ncn1 | -77.9
99 | Fc1cccc(N2CCCC3(CN(Cc4ccncc4)CCO3)C2)c1 (stereo not given) | 8.98
100 | COc1cccc(-c2noc(C3CCN(Cc4ccccc4F)C3)n2)c1 (stereo not given) | -2.06
101 | COc1cc(N2CCCC3(CCN(c4cccnc4)C3=O)C2)ncn1 (stereo not given) | -103
102 | CN(C)CC(=O)N1CCC2(CC1)CN(c1ncccn1)CCO2 | -68.7
103 | CNC(=O)c1cc2c(nc1NCC(C)C)CCN(CC1CC1)CC2 | -158
104 | COc1cc(N2CCC3(CCCN(Cc4ccccn4)C3)C2)ncn1 (stereo not given) | -88.6
105 | NC(=O)N1CCC2(CCN(C(=O)c3cccnc3)CC2)C1 | -83
106 | Cc1nccc(NCc2cncc3c2CCN(CC2CC2)C3)n1 | -92.4
107 | CN(C)C(=O)CN1C(=O)C[C@@H]2[C@@H]1CCN2Cc1cccc(C#N)c1 | -61.3
108 | Cc1ccc(CN2CCCC3(CCN(Cc4ccoc4)CC3)C2)cc1 | -91
109 | Fc1cnc(N2CCN3C[C@H](Oc4cccnc4)C[C@H]3C2)nc1 | 13.1
110 | CCN1CCn2c(-c3cccc(F)c3)cnc2C12CCN(C(C)=O)CC2 | -1.09
